# Columns and labels:
# [1] = Growth inhibition of human HME50 cells at 100 nM; format: cell-based
# [2] = Growth inhibition of human HME50T cells at 100 nM; format: functional
# SK-MEL-28 = assay: Cytotoxicity against human SK-MEL-28 cells expressing vacuolar ATPase; format: functional, cell-based
# Procedure, shortened: (§1)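 Cancer cell lines treated across a range of compound concentrations; the concentration inhibiting growth by 50% was calculated. IC50 given as average ± standard deviation of three experiments.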
# A549 = assay: Cytotoxicity against human A549 cells expressing vacuolar ATPase; format: functional, cell-based; procedure, shortened: as §1
# NCI-H460 = assay: Cytotoxicity against human NCI-H460 cells expressing vacuolar ATPase; format: functional, cell-based; procedure, shortened: as §1
# MDA-MB-231 = assay: Cytotoxicity against human MDA-MB-231 cells expressing vacuolar ATPase; format: functional, cell-based; procedure, shortened: as §1
# A2058 = assay: Cytotoxicity against human A2058 cells expressing vacuolar ATPase; format: functional, cell-based; procedure, shortened: as §1
# PANC-1 = assay: Cytotoxicity against human PANC1 cells expressing vacuolar ATPase; format: functional, cell-based; procedure, shortened: as §1
# HCT-116 = assay: Cytotoxicity against human HCT116 cells expressing vacuolar ATPase; format: functional, cell-based; procedure, shortened: as §1
# SK-HEP1 = assay: Cytotoxicity against human SKHEP1 cells expressing vacuolar ATPase; format: functional, cell-based; procedure, shortened: as §1
# NCI-H1299 = assay: Cytotoxicity against human NCI-H1299 cells expressing vacuolar ATPase; format: functional, cell-based; procedure, shortened: as §1
# HOS = assay: Cytotoxicity against human HOS cells expressing vacuolar ATPase; format: functional, cell-based; procedure, shortened: as §1
# HepG2 = assay: Cytotoxicity against human HepG2 cells expressing vacuolar ATPase; format: functional, cell-based; procedure, shortened: as §1
# [3] = Cytotoxicity against human MCF7/DX cells expressing vacuolar ATPase; format: functional, cell-based
# Procedure, shortened: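 Doxorubicin-resistant MCF-7 subline, resistant to chemotherapeutics that are P-glycoprotein substrates. Cells treated across a range of compound concentrations; the concentration inhibiting growth by 50% was calculated. IC50 given as average ± standard deviation of three experiments.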
# HCT-15 = assay: Cytotoxicity against human HCT15 cells expressing vacuolar ATPase; format: functional, cell-based; procedure, shortened: as §1
# SK-MES-1 = assay: Cytotoxicity against human SKMES1 cells expressing vacuolar ATPase; format: functional, cell-based; procedure, shortened: as §1
# SW480 = assay: Cytotoxicity against human SW480 cells expressing vacuolar ATPase; format: functional, cell-based; procedure, shortened: as §1
# MG-63 = assay: Cytotoxicity against human MG63 cells expressing vacuolar ATPase; format: functional, cell-based; procedure, shortened: as §1
# SK-MEL-5 = assay: Cytotoxicity against human SK-MEL-5 cells expressing vacuolar ATPase; format: functional, cell-based; procedure, shortened: as §1
# MCF7 = assay: Cytotoxicity against human MCF7 cells expressing vacuolar ATPase; format: functional, cell-based; procedure, shortened: as §1
# ASPC1 = assay: Cytotoxicity against human AsPC1 cells expressing vacuolar ATPase; format: functional, cell-based; procedure, shortened: as §1
# HT-29 = assay: Cytotoxicity against human HT-29 cells expressing vacuolar ATPase; format: functional, cell-based; procedure, shortened: as §1
compound,measurement,setting,value
CC/C=C\C=C/C(=O)N/C=C/C[C@H]1C[C@@H](O)[C@@H](C)C/C=C/Cc2cccc(O)c2C(=O)O1 [SALICYLIHALAMIDE A],inhibition at 0.1 µM,[1],60%
same,inhibition at 0.1 µM,[2],75%
C[C@H]1C/C=C/Cc2cccc(O)c2C(=O)O[C@@H](C/C=C/NC(=O)C#Cc2ccccc2)C[C@H]1O [SALIPHENYLHALAMIDE],IC50,SK-MEL-28,98.5 nM
same,IC50,A549,146 nM
same,IC50,NCI-H460,52.9 nM
same,inhibition at 0.1 µM,[2],95%
same,IC50,MDA-MB-231,180 nM
same,IC50,A2058,154 nM
same,IC50,PANC-1,124 nM
same,IC50,HCT-116,69.3 nM
same,IC50,SK-HEP1,40.7 nM
same,IC50,NCI-H1299,77.2 nM
same,IC50,HOS,48.8 nM
same,IC50,HepG2,79.2 nM
same,IC50,[3],160 nM
same,IC50,HCT-15,100 nM
same,IC50,SK-MES-1,76.4 nM
same,IC50,SW480,425 nM
same,IC50,MG-63,449 nM
same,IC50,SK-MEL-5,106 nM
same,IC50,MCF7,156 nM
same,IC50,ASPC1,75.9 nM
same,IC50,HT-29,89.9 nM

# Source: ChEMBL document CHEMBL1154497, “Evaluating the potential of vacuolar ATPase inhibitors as anticancer agents and multigram synthesis of the potent salicylihalamide analog saliphenylhalamide” (Bioorg Med Chem Lett, 2008)
